Reference: ChEMBL document CHEMBL3045046, “Synthesis, herbicidal activities, and 3D-QSAR of 2-cyanoacrylates containing aromatic methylamine moieties” (J Agric Food Chem, 2008)

What was measured:
Assay type in all cases: functional
Brassica napus [1] = experiment: Herbicidal activity against Brassica napus (oilseed rape) assessed as inhibition of herb growth at 1.5 kg/ha during preemergence treatment protocol; conditions: pre-emergence, read-out: GI
Digitaria sanguinalis [2] = experiment: Herbicidal activity against hairy Digitaria sanguinalis (hairy crabgrass) assessed as inhibition of herb growth at 1.5 kg/ha during postemergence treatment protocol; conditions: post-emergence, read-out: GI
Brassica napus [3] = experiment: Herbicidal activity against Brassica napus (oilseed rape) assessed as inhibition of herb growth at 1.5 kg/ha during postemergence treatment protocol; conditions: post-emergence, read-out: GI
Amaranthus retroflexus [4] = experiment: Herbicidal activity against Amaranthus retroflexus assessed as inhibition of herb growth at 1.5 kg/ha during preemergence treatment protocol; conditions: pre-emergence, read-out: GI
Digitaria sanguinalis [5] = experiment: Herbicidal activity against hairy Digitaria sanguinalis (hairy crabgrass) assessed as inhibition of herb growth at 1.5 kg/ha during preemergence treatment protocol; conditions: pre-emergence, read-out: GI
Medicago sativa [6] = experiment: Herbicidal activity against Medicago sativa (alfalfa) assessed as inhibition of herb growth at 1.5 kg/ha during preemergence treatment protocol; conditions: pre-emergence, read-out: GI
Medicago sativa [7] = experiment: Herbicidal activity against Medicago sativa (alfalfa) assessed as inhibition of herb growth at 1.5 kg/ha during postemergence treatment protocol; conditions: post-emergence, read-out: GI
Amaranthus retroflexus [8] = experiment: Herbicidal activity against Amaranthus retroflexus assessed as inhibition of herb growth at 1.5 kg/ha during postemergence treatment protocol; conditions: post-emergence, read-out: GI
Spinacia oleracea = experiment: Inhibition of photosynthetic electron transport in Spinacia oleracea (spinach)isolated chloroplasts assessed as inhibition of Hill reaction
In short: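 Chloroplasts from fresh spinach leaves, homogenised in ice-cold pH 7.8 buffer (0.4 M sucrose, 10 mM NaCl, 50 mM Tris-HCl), spun 3 min 120g then 5 min 1000g at 4 °C. Reaction buffer 350 mM NaCl, 10 mM Tris-HCl pH 7.8 with DCPIP; 2 min light (360 µmol m^-2 s^-1), DCPIP reduction at 620 nm. Compounds 0.01 mg/L–0.3 mg/mL in […]/water, ≥triplicate; IC50 by log-linear regression.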

[9] = Spinacia oleracea, read-out: pIC50 (converted)

| Compound | inhibition of growth at 1500 g/ha (Brassica napus [1]) [%] | inhibition of growth at 1500 g/ha (Digitaria sanguinalis [2]) [%] | inhibition of growth at 1500 g/ha (Brassica napus [3]) [%] | inhibition of growth at 1500 g/ha (Amaranthus retroflexus [4]) [%] | inhibition of growth at 1500 g/ha (Digitaria sanguinalis [5]) [%] | inhibition of growth at 1500 g/ha (Medicago sativa [6]) [%] | inhibition of growth at 1500 g/ha (Medicago sativa [7]) [%] | inhibition of growth at 1500 g/ha (Amaranthus retroflexus [8]) [%] | IC50 (Spinacia oleracea) [ppm] | IC50 (Spinacia oleracea; [9]) [nM] |
| --- | --- | --- | --- | --- | --- | --- | --- | --- | --- | --- |
| CCOCCOC(=O)/C(C#N)=C(\NCc1cnc(OC)nc1)C(C)C | 0 | 52.2 | 19.4 | 22.2 | 46.2 | 57.1 | 74 | 3.4 |  |  |
| CCOCCOC(=O)/C(C#N)=C(\NCc1cnc(OCC)nc1)SC | 0 | 8.7 | 16.1 | 15.9 | 12.5 | 31.1 | 40.8 | 26.4 | 1.45 | 1070 |
| CCOCCOC(=O)/C(C#N)=C(\NCC1CCCO1)SC (stereo not given) | 0 | 0 | 47.5 | 9.5 | 35.7 | 21.8 | 23.4 | 37.8 | 27.92 | 20900 |
| CCOCCOC(=O)/C(C#N)=C(\NCC1CCCO1)C(C)C (stereo not given) | 80 | 100 | 97.2 | 3.2 | 40 | 20.3 | 60.5 | 100 | 6.874 | 6920 |
| CCOCCOC(=O)/C(C#N)=C(\NCC1CCOC1)C(C)C (stereo not given) | 0 | 57.6 | 88.2 | 12.6 | 0 | 2.3 | 41.3 | 37.8 | 41.4 | 41700 |
| CCOCCOC(=O)/C(C#N)=C(\NCc1ccoc1)C(C)C | 0 | 0 | 51.9 | 22.1 | 33.6 | 10.5 | 13.2 | 27.4 | 6.6 | 6610 |
| CCOCCOC(=O)/C(C#N)=C(\NCc1cnc(OCC)s1)C(C)C | 48.7 | 51.2 | 100 | 37.8 | 0 | 5.4 | 41.4 | 100 | 0.223 | 224 |
| CCCOc1ncc(CN/C(SC)=C(/C#N)C(=O)OCCOCC)s1 | 0 | 49.6 | 100 | 27 | 0 | 17.6 | 57.3 | 100 | 0.05 | 50.1 |
| CCCOc1ncc(CN/C(=C(/C#N)C(=O)OCCOCC)C(C)C)s1 | 9.8 | 52.8 | 100 | 27 | 6.9 | 0 | 48.7 | 100 | 0.08 | 79.4 |
| CCOCCOC(=O)/C(C#N)=C(\NCc1cnc(OC(C)C)s1)SC | 26 | 54.4 | 100 | 40.5 | 14.8 | 4.5 | 53.6 | 100 | 0.07 | 70.8 |
| CCOCCOC(=O)/C(C#N)=C(\NCc1cnc(OC(C)C)s1)C(C)C | 51.4 | 60.8 | 100 | 100 | 6.9 | 1.7 | 43.4 | 100 | 0.076 | 75.9 |
| CCOCCOC(=O)/C(C#N)=C(\NCc1cnc(OCC(F)(F)F)s1)SC | 65.4 | 47.2 | 100 | 43.2 | 8.9 | 1.7 | 60.9 | 98.7 | 0.055 | 55 |
| CCOCCOC(=O)/C(C#N)=C(\NCc1cnc(OCC(F)(F)F)s1)C(C)C | 71.9 | 95.2 | 100 | 51 | 34.6 | 0 | 53.3 | 100 | 0.074 | 74.1 |
| CCOCCOC(=O)/C(C#N)=C(\NCc1ccc(Cl)nn1)SC | 12.5 | 28.8 | 81 | 43.2 | 0 | 0 | 27.8 | 21.8 | 3.99 | 3980 |
| CCOCCOC(=O)/C(C#N)=C(\NCc1ccc(Cl)nn1)C(C)C | 59.5 | 48 | 100 | 27 | 10.9 | 4.5 | 31.4 | 91.6 | 4.3 | 4270 |
| CCOCCOC(=O)/C(C#N)=C(\NCc1ccc(OCC)nn1)SC | 0 | 0.8 | 64.6 | 56.8 | 0 | 0 | 24.2 | 32.9 | 12.29 | 9120 |
| CCOCCOC(=O)/C(C#N)=C(\NCc1ccc(OCC)nn1)C(C)C | 44.9 | 57.6 | 100 | 54 | 26.7 | 0 | 50.7 | 70.2 |  |  |
| CCOCCOC(=O)/C(C#N)=C(\NCc1ccc(N2CCOCC2)nn1)SC | 10.9 | 2.4 | 18.1 | 13.5 | 6.9 | 10.1 | 32.8 | 24 |  |  |
| CCOCCOC(=O)/C(C#N)=C(\NCc1ccc(N2CCOCC2)nn1)C(C)C | 49.8 | 13.6 | 85.4 | 5.4 | 22.8 | 2.6 | 15.2 | 19.1 |  |  |
| CCOCCOC(=O)/C(C#N)=C(\NCc1cnc(OC)nc1)SC | 42.4 | 2.2 | 28.8 | 58.1 | 26 | 42.8 | 45.1 | 15.5 | 3.79 | 3800 |
| CCOCCOC(=O)/C(C#N)=C(/CC)NCc1cnc(OC)nc1 | 51.5 | 2.2 | 63.7 | 34.6 | 36 | 29.4 | 26 | 20.7 |  |  |
| CCOCCOC(=O)/C(C#N)=C(\NCc1cnc(Br)s1)C(C)C | 82.2 | 48 | 100 | 18.9 | 3 | 1.7 | 30.8 | 100 | 0.107 | 107 |
| CCOCCOC(=O)/C(C#N)=C(\NCc1cnc(OCC)s1)SC | 23.3 | 51.2 | 100 | 43.2 | 44.6 | 14.8 | 62.6 | 100 | 0.115 | 115 |
